Assay results published in ChEMBL document CHEMBL4732058, “Development of pyrene-based fluorescent ether lipid as inhibitor of SK3 ion channels” (Eur J Med Chem, 2021).
The source made the active and inactive calls. No cut-off for these calls is given here.

Legend:
[1] = tested on: MDA-MB-435; test: Cytotoxicity against human MDA-MB-435 cells at 1 uM incubated for 48 hrs by MTT assay; assay type: cell-based; details: mda-mb-435, 48 h
[2] = molecular target: Small conductance calcium-activated potassium channel protein 3 (Rattus norvegicus) (UniProt P70605); test: Inhibition of recombinant rat SK3 expressed in HEK293T cells assessed as reduction in channel current at 10 uM and holding potential at 0 mV by whole cell patch clamp method relative to control; assay type: cell-based
Chain of Small conductance calcium-activated potassium channel protein 3 (Rattus norvegicus) (P70605 whole entry): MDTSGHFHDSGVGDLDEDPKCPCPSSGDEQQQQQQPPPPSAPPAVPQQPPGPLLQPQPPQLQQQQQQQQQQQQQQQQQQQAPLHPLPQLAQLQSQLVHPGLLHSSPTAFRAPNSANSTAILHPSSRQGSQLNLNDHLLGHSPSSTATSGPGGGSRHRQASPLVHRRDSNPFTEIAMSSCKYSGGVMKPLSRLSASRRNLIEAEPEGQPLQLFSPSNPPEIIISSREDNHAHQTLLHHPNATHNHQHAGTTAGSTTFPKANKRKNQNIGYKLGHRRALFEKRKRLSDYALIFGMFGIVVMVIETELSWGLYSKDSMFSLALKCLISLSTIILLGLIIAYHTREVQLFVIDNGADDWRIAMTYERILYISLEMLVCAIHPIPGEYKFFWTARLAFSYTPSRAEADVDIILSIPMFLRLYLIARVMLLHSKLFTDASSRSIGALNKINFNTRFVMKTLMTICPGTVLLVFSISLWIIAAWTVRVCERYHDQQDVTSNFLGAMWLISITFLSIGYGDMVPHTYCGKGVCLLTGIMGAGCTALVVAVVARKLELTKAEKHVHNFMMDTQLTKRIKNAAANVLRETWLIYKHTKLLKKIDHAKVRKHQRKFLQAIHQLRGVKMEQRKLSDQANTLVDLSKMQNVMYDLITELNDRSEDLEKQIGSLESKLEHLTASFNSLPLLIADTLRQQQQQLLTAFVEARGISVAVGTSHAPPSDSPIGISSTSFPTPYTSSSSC

[3] = Fluorescence property of compound in egg-PC based liposomes assessed as liposomal integration at 0.2 uM added before liposome formation by fluorescence spectra analysis; assay type: physicochemical; details: artificial membrane
Procedure, shortened: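 Pre-insertion: methanol stock (50 mM) added to egg-PC lipids before solvent evaporation, then liposomes formed; final compound 0.2 at lipid 8 or 40 (lipid/compound ratios 40 or 200).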

[4] = Fluorescence property of compound in preformed egg-PC based liposomes assessed as liposomal integration at 0.2 uM by fluorescence spectra analysis; assay type: physicochemical; details: artificial membrane
Procedure, shortened: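 Post-insertion: compound from methanol stock (50 mM) added to preformed, sonicated egg-PC liposomes; final compound 0.2 at lipid 8 or 40 (lipid/compound ratios 40 or 200).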

[5] = molecular target: Small conductance calcium-activated potassium channel protein 3 (Homo sapiens) (UniProt Q9UGI6); test: Inhibition of SK3 (unknown origin) assessed as reduction in SK3 expression in presence of proteinase K
Chain of Small conductance calcium-activated potassium channel protein 3 (Homo sapiens) (Q9UGI6 whole entry): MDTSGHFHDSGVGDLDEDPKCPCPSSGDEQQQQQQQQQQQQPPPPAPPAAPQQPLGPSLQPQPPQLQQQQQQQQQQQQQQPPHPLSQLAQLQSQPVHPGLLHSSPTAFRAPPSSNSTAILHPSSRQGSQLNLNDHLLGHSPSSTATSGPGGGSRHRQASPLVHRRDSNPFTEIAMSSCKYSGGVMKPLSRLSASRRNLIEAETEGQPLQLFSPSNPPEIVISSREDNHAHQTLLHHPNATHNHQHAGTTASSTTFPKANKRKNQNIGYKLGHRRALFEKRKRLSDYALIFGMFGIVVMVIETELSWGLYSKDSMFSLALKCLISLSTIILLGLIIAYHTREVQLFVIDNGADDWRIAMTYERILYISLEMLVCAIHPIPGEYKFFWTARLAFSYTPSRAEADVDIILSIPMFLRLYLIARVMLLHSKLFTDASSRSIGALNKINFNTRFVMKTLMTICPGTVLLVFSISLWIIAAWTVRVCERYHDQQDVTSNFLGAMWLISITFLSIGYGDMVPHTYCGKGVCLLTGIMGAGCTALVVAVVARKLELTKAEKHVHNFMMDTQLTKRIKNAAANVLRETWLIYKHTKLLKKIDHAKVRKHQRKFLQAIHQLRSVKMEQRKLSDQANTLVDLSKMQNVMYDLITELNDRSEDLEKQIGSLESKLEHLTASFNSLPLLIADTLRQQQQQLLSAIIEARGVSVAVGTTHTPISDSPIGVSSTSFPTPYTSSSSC
Procedure, shortened: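 Cell-surface expression by proteinase K cleavage: cells incubated with or without […] proteinase K at 37 °C for 30 min, quenched with ice-cold PBS with 6 mM PMSF and 25 mM EDTA; western blot, full-length SK3 75 kDa, surface-cleaved band 55 kDa.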

[6] = tested on: MDA-MB-435; test: Inhibition of cell migration in human MDA-MB-435 cells expressing SK3 channel at 0.3 uM measured after 24 hrs; assay type: functional
Procedure, shortened: (§1)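 Transwell migration through […] pore inserts in 24-well plates, using MDA-MB-435s expressing endogenous SK3 (SK3+) or not (SK3-); DMSO stock 10 mM. Results relative to control, mean ± S.E.M.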

[7] = molecular target: Small conductance calcium-activated potassium channel protein 3 (Rattus norvegicus) (UniProt P70605); test: Inhibition of recombinant rat SK3 expressed in HEK293 cells assessed as reduction in channel current at 10 uM and holding potential at 0 mV by whole cell patch clamp method relative to control; assay type: cell-based
[8] = tested on: MDA-MB-435; test: Inhibition of cell migration in human MDA-MB-435 cells expressing SK3 channel at 1 uM measured after 24 hrs; assay type: functional; procedure, shortened: as §1
[9] = tested on: MDA-MB-435; test: Inhibition of cell migration in human MDA-MB-435 cells at 1 uM measured after 24 hrs; assay type: functional, cell-based; procedure, shortened: as §1
[10] = Drug uptake in human MDA-MB-231 cells at 1 uM after 2 hrs by fluorescence imaging analysis; assay type: ADME, cell-based; details: mda-mb-231, 2 h
Procedure, shortened: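 Breast cancer cells seeded at 100.000 per 35 mm dish in serum-supplemented DMEM, treated 24 h after seeding; medium swapped to serum-free DMEM before adding compound. Wide-field microscope, 20× oil objective, excitation 340 nm, excimer emission imaged 468–552 nm; same field imaged every 15 min from 60 to 165 min after addition.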

[11] = Drug uptake in plasma membrane of human MDA-MB-231 cells at 1 uM measured after 45 mins by fluorescence imaging analysis; assay type: ADME, cell membranes, Cell membrane; details: mda-mb-231, 0.75 h

| SMILES | Activity [1] | inhibition [2] | Activity [3] | Activity [4] | inhibition [5] | inhibition at 0.3 µM [6] [%] | inhibition [7] [%] | inhibition at 1 µM [8] [%] | inhibition [9] | Drug uptake [10] | inhibition [6] | Drug uptake [11] |
| --- | --- | --- | --- | --- | --- | --- | --- | --- | --- | --- | --- | --- |
| COC(COCCCCCCCCCCCCCCCCc1ccc2ccc3cccc4ccc1c2c34)CO[C@@H]1O[C@H](CO)[C@@H](O[C@@H]2O[C@H](CO)[C@H](O)[C@H](O)[C@H]2O)[C@H](O)[C@H]1O (mixture of isomers) | Non-Toxic | inactive | Active | Active |  |  |  |  |  |  |  |  |
| CCCCCCCCCCCCCCCCOCC(CO[C@@H]1O[C@H](CO)[C@@H](O[C@@H]2O[C@H](CO)[C@H](O)[C@H](O)[C@H]2O)[C@H](O)[C@H]1O)OC (stereo not given in full) |  |  |  |  | inactive | 50 | 73 |  |  |  |  |  |
| COC(COCCCCCCCCCCCc1ccc2ccc3cccc4ccc1c2c34)CO[C@@H]1O[C@H](CO)[C@@H](O[C@@H]2O[C@H](CO)[C@H](O)[C@H](O)[C@H]2O)[C@H](O)[C@H]1O (mixture of isomers) | Non-Toxic |  | Active | Active | inactive |  |  | -32.5 | inactive | Active | inactive | Active |
| COC(COCCCCc1ccc2ccc3cccc4ccc1c2c34)CO[C@@H]1O[C@H](CO)[C@@H](O[C@@H]2O[C@H](CO)[C@H](O)[C@H](O)[C@H]2O)[C@H](O)[C@H]1O (mixture of isomers) | Non-Toxic | inactive | Not Active | Not Active |  |  |  |  |  |  |  |  |
